# Counter-ions that a name gives are not always drawn.
# What was measured:
# [1] = test system: HT29 cells (TNF-α-induced necroptosis); assay: Necroptosis induction and inhibition assay in HT29; type: cell-based, human; conditions: for EC50: Homo sapiens, HT-29, read-out: EC50^HT29 against TNF-α-induced necroptosis, zVAD (20 μM), human TNF-α (40 ng/mL), Smac mimetic SM-164 (100 nM), CCK-8
# [2] = test system: L929 cells (TNF-α-induced necroptosis); assay: Necroptosis induction and inhibition assay in L929; type: cell-based, mouse; conditions: for EC50: Mus musculus, L929, read-out: EC50^L929 against TNF-α-induced necroptosis, mouse TNF-α (20 ng/mL) and zVAD (10 μM), CCK-8
# [3] = test system: RIPK3 and MLKL phosphorylation in L929 cells; assay: Western blot of RIPK3 and MLKL phosphorylation, L929; type: cell-based, mouse; conditions: L929, inhibitors at 3 and 10 µM, necroptosis induced for 3 hours
# Procedure, shortened: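 L929 cells were grown in 6-well plates to about 80% confluency and given test compound or DMSO with zVAD (10 μM) for 1-2 h. Mouse TNF-α (20 ng/mL) was then added for 3 h. Cells were washed three times in cold PBS and lysed in 10 mM Tris-HCl pH 8.0, 1% SDS, 1 mM orthovanadate with protease and phosphatase inhibitors. Lysates were boiled for 10 min and stored at -80 °C. Phospho-RIPK3 and phospho-MLKL were immunoblotted after 10% SDS-PAGE and PVDF transfer.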
# L929^RIPK3-/- cells = assay: Cell viability assay with or without zVAD, L929 RIPK3 knockout; type: cell-based, mouse
# Procedure, shortened: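 L929 cells were grown in MEM with 10% FBS. RIPK3 was knocked out by CRISPR/Cas9 (sgRNA against mouse RIPK3), and knockout was confirmed by sequencing and immunoblot. Knockout lines with or without re-expressed RIPK3 K51A or K51A/R69H were seeded at 10,000–20,000 cells/well and left to attach for 24 h. Cells were exposed to test compound alone or with zVAD for 18–20 h. Viability was read by CCK-8 (1–2 h, 37 °C, A450). Three experiments in triplicate; CC50 by nonlinear regression.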
# RIPK3-RIPK1 interaction = RIPK3-RIPK1 interaction (Mus musculus, UniProt Q9QZL0); assay: RIPK1 immunoprecipitation; type: cell-based; conditions: L929, 10 µM, 5 hours
# Chain of RIPK3-RIPK1 interaction (Q9QZL0 whole entry): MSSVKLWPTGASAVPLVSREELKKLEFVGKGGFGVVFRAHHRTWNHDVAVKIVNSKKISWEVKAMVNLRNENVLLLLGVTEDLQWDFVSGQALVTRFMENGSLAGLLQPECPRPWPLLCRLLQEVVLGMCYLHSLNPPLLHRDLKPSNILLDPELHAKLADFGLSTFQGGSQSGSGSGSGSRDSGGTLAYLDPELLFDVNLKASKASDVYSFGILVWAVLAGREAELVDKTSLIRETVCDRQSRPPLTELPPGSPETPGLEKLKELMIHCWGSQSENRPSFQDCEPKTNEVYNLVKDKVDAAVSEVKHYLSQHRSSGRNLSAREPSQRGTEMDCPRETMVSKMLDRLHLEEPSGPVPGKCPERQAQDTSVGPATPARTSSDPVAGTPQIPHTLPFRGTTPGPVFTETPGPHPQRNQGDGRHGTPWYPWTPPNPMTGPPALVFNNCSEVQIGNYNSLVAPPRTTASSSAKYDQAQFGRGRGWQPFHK
# Procedure, shortened: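 Lysates were cleared at 17,000 g for 15 min at 4 °C, and an input sample was kept. Lysate was incubated with anti-RIPK1 antibody on protein A/G magnetic beads for 2 h at 4 °C. Co-precipitated RIPK3 was detected by Western blot. Normalized quantification came from three independent experiments.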
# [4] = test system: caspase 3 and caspase 8 cleavage in L929 cells; assay: Western blot of caspase 3 and caspase 8 cleavage in L929 cells; type: cell-based, mouse; conditions: L929, 3 hours
# Procedure, shortened: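 L929 cells in 12-well plates at about 80% confluency were exposed for 3 h to test compound, DMSO or medium, each with 10 µM zVAD. Cells were lysed at room temperature in a Triton X-100/Tris-based 1× SDS sample buffer and boiled 10 min. Proteins were run on 15% SDS-PAGE and blotted to PVDF. Membranes were blocked in 5% milk and probed for caspase 3 and caspase 8 cleavage overnight at 4 °C. Three independent experiments.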
# [5] = test system: RIPK3 and MLKL phosphorylation in HT29 cells; assay: Western blot of RIPK3 and MLKL phosphorylation, HT29; type: cell-based, human; conditions: HT29, inhibitors at 3 and 10 µM, necroptosis induced for 3 hours
# Procedure, shortened: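 HT29 cells were grown in 12-well plates to about 80% confluency and given test compound or DMSO with zVAD (20 μM) for 1-2 h. Necroptosis was then induced with human TNF-α (40 ng/mL) plus SM-164 (100 nM) for 3 h. Cells were washed three times in cold PBS and lysed for 10 min at room temperature in RIPA buffer with protease and phosphatase inhibitors and SDS loading buffer. Phospho-RIPK3 and phospho-MLKL were immunoblotted after 10% SDS-PAGE and PVDF transfer.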
# [6] = test system: caspase 3 activity in L929 cell lysates; assay: Caspase 3 activity in L929 cell lysates; type: cell-based, mouse
# Procedure, shortened: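 L929 cells were cultured 12 h in 12-well plates, then exposed to test compound or DMSO for 0, 1, 2, 3 or 4 h. Protein was measured by BCA. Lysate was incubated with Ac-DEVD-pNA overnight at 37 °C and read at A405 minus blank. Three experiments, each in triplicate.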
# [7] = test system: panel of 379 human kinases; assay: Selectivity profiling, Eurofins KinaseProfiler; type: biochemical; conditions: 379 kinases
# [8] = target: panel of 379 human kinases (Homo sapiens, UniProt Q13882); assay: Selectivity profiling, Eurofins KinaseProfiler; type: biochemical; conditions: read-out: inhibition rate against breast tumor kinase (BRK)
# Chain of panel of 379 human kinases (Homo sapiens, UniProt Q13882) (Q13882 whole entry): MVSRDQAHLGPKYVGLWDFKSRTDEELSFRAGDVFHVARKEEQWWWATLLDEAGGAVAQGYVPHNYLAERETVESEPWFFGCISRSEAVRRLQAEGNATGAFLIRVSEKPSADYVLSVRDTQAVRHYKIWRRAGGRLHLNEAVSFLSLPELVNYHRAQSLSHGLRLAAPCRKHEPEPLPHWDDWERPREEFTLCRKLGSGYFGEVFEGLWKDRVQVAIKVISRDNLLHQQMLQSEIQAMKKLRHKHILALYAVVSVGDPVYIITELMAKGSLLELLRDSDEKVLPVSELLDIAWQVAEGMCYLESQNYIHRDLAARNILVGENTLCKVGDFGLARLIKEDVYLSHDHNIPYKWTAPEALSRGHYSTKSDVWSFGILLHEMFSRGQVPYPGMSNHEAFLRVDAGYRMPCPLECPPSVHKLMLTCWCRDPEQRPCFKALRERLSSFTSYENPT
# [9] = target: panel of 379 human kinases (Homo sapiens, UniProt O43353); assay: Selectivity profiling, Eurofins KinaseProfiler; type: biochemical; conditions: read-out: inhibition rate against RIPK2
# Chain of panel of 379 human kinases (Homo sapiens, UniProt O43353) (O43353 whole entry, the tested form may be a part): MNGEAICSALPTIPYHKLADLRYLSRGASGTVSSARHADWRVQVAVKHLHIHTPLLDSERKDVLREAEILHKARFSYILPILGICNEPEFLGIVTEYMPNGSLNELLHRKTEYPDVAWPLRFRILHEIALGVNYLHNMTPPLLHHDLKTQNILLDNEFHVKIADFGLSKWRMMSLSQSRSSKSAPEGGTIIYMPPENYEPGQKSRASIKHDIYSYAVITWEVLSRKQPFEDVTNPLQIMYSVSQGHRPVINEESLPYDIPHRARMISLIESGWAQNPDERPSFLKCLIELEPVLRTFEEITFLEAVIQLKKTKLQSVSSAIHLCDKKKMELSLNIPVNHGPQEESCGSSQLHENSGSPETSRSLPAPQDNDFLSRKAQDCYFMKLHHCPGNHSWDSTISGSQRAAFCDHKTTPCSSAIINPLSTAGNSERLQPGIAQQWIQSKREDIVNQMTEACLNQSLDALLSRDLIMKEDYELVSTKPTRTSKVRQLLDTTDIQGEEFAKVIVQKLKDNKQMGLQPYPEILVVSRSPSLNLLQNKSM
# BRK kinase domain = BRK kinase domain (Homo sapiens, UniProt Q13882, C433T); assay: ADP-Glo kinase assay, BRK; type: biochemical
# Chain of BRK kinase domain (Q13882 185-446 C433T): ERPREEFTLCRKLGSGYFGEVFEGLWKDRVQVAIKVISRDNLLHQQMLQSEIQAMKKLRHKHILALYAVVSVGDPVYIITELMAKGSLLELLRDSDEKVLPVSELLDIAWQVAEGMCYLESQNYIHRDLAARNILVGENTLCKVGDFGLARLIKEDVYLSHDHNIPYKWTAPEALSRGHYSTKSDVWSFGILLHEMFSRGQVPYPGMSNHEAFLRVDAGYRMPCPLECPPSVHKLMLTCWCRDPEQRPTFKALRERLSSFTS
# Procedure, shortened: (§1)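 Human kinase domains were expressed in Sf-9 cells from baculovirus and purified by Ni-NTA then size exclusion: BRK 185-446 (C433T, C-terminal 6×His) and RIPK2 1-310 (C-terminal 10×His). Each was preincubated with test compound or DMSO in 40 mM Tris pH 7.5, 20 mM MgCl2, 0.1 mg/mL BSA. ATP was added to 20 µM final for 1 h at room temperature, and ADP was read by ADP-Glo luminescence.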
# RIPK2 = RIPK2 (Homo sapiens, UniProt O43353); assay: ADP-Glo kinase assay, RIPK2; type: biochemical
# Chain of RIPK2 (O43353 1-310): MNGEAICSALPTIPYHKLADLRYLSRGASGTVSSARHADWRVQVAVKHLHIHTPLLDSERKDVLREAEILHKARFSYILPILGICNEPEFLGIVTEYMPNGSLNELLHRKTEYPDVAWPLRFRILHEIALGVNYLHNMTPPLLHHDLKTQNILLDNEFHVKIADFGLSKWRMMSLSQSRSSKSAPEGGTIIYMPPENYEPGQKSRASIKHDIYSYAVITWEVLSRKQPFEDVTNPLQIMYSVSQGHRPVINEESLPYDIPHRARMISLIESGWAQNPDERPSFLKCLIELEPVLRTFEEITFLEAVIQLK
# Procedure, shortened: as §1
# L929 cells = assay: Cell viability assay with or without zVAD; type: cell-based, mouse; conditions: for on-target apoptosis in cells (in words): L929, murine cells
SMILES,EC50 [1] [nM],EC50 [2] [nM],RIPK3 and MLKL phosphorylation induced by TNF-α (Western blot) [3],change of CC50 between L929 and L929^RIPK3-/- cells (L929^RIPK3-/- cells),interaction between RIPK3 and RIPK1 (co-immunoprecipitation) (RIPK3-RIPK1 interaction),activation of the apoptotic pathway: cleavage of caspase 8 and caspase 3 (Western blot) [4],RIPK3 and MLKL phosphorylation induced by TNF-α (Western blot) [5],concentration at which caspase 3 is activated [6] [µM],concentration at which cleavage of caspases 8 and 3 is seen (Western blot) [4] [µM],change of CC50 in the presence or absence of zVAD (L929 cells; L929),other results
"CC[C@H](C)c1nc2cc(Nc3ccnc4ccc(S(=O)(=O)C(C)C)cc34)ccc2s1 [LK01001, (S)-2-(sec-butyl)-N-(6-(isopropylsulfonyl)quinolin-4-yl)benzo[d]thiazol-5-amine hydrochloride]",4100,7000,–,–,–,–,–,–,–,–,–
"CC[C@@H](C)c1nc2cc(Nc3ccnc4ccc(S(=O)(=O)C(C)C)cc34)ccc2s1.Cl [LK01002, (R)-2-(sec-butyl)-N-(6-(isopropylsulfonyl)quinolin-4-yl)benzo[d]thiazol-5-amine hydrochloride]",2000,4800,effectively inhibit RIPK3 and MLKL phosphorylation,remain largely unchanged,neither increase the interaction of RIPK3 with RIPK1,nor activate the apoptotic pathway,effectively inhibit RIPK3 and MLKL phosphorylation,> 50,–,–,–
"CC(C)S(=O)(=O)c1ccc2nccc(Nc3ccc4sc(C5CCCC5)nc4c3)c2c1.Cl [LK01003, 2-cyclopentyl-N-(6-(isopropylsulfonyl)quinolin-4-yl)benzo[d]thiazol-5-amine hydrochloride]",850,3700,effectively inhibit RIPK3 and MLKL phosphorylation,remain largely unchanged,neither increase the interaction of RIPK3 with RIPK1,nor activate the apoptotic pathway,effectively inhibit RIPK3 and MLKL phosphorylation,> 50,–,–,"S (35) score ([7]; 1 μM): approximately 0.005; S (35) score ([7]; 10 μM): approximately 0.03; number of kinases with over 65% inhibition rate ([7]; 10 μM): 12 kinases; inhibition at 1 µM [8]: > 65%; inhibition at 1 µM [9]: > 65%; IC50 (BRK kinase domain): 248 nM; selectivity index (SI), BRK over RIPK3 (BRK kinase domain): 124; IC50 (RIPK2): 48 nM; selectivity index (SI), RIPK2 over RIPK3 (RIPK2): 24"
"CCC(C)c1nc2cc(-c3nn(C(C)(C)C)c4ncnc(N)c34)ccc2s1 (stereo not shown) [LK01004, 1-(tert-butyl)-3-(2-(sec-butyl)benzo[d]thiazol-5-yl)-1H-pyrazolo[3,4-d]pyrimidin-4-amine]",–,3000,–,–,–,–,–,–,> 100,do not change significantly in the presence or absence of zVAD,RIPK3-independent cell killing (off-target toxicity) (L929 cells; L929): still exhibit a substantial portion of RIPK3-independent cell killing; on-target apoptosis in cells (in words) (L929 cells): do not induce on-target apoptosis
"CC(C)(C)n1nc(-c2ccc3sc(C4CCCC4)nc3c2)c2c(N)ncnc21 [LK01005, 1-(tert-butyl)-3-(2-cyclopentylbenzo[d]thiazol-5-yl)-1H-pyrazolo[3,4-d]pyrimidin-4-amine]",–,2100,–,–,–,–,–,–,> 100,do not change significantly in the presence or absence of zVAD,RIPK3-independent cell killing (off-target toxicity) (L929 cells; L929): still exhibit a substantial portion of RIPK3-independent cell killing; on-target apoptosis in cells (in words) (L929 cells): do not induce on-target apoptosis
"Cl.O=S1(=O)C=C(C2CC2)c2cc3nccc(Nc4ccc5sc(C6CCCC6)nc5c4)c3cc21 [LK01033, 8-((2-cyclopentylbenzo[d]thiazol-5-yl)amino)-3-cyclopropylthieno[2,3-g]quinoline 1,1-dioxide hydrochloride]",110,390,–,–,–,–,–,–,> 10,does not change significantly in the presence or absence of zVAD,–
"CC(C)S(=O)(=O)c1cc2c(Nc3ccc4sc(C5CCCC5)nc4c3)ccnc2cc1OCCO [LK01045, 2-((4-((2-cyclopentylbenzo[d]thiazol-5-yl)amino)-6-(isopropylsulfonyl)quinolin-7-yl)oxy)ethan-1-ol]",160,610,effectively inhibits RIPK3 and MLKL phosphorylation,remain largely unchanged,neither increase the interaction of RIPK3 with RIPK1,nor activate the apoptotic pathway,effectively inhibits RIPK3 and MLKL phosphorylation,> 50,–,–,"stronger potency compared to GSK'872 (EC50, HT29) ([1]; HT29 necroptosis): ~49 fold; stronger potency compared to LK01003 (EC50, HT29) ([1]; HT29 necroptosis): ~5 fold; stronger potency compared to GSK'872 (EC50, L929) ([2]; L929 necroptosis): approximately 6 fold; stronger potency compared to LK01003 (EC50, L929) ([2]; L929 necroptosis): approximately 6 fold"
"N#Cc1c(Oc2ccc(F)c(NC(=O)Cc3cccc(C(F)(F)F)c3)c2)ccc2nc(NC(=O)C3CC3)sc12 [TAK-632, N-(7-Cyano-6-(4-fluoro-3-(2-(3-(trifluoromethyl)phenyl)acetamido)phenoxy)benzo[d]thiazol-2-yl)cyclopropanecarboxamide, reference compound]",–,–,–,–,–,–,–,–,> 100,–,–
"Cl.O=S1(=O)C=C(C2CC2)c2cc3nccc(Nc4ccc5scnc5c4)c3cc21 [Zharp-99, 8-(benzo[d]thiazol-5-ylamino)-3-cyclopropylthieno[2,3-g]quinoline 1,1-dioxide hydrochloride, reference compound]",220,70,–,–,–,–,–,–,0.1,–,difference of CC50 in the presence or absence of zVAD (L929 cells; L929): ~ 36 fold

# — article PMC12062462 (Nature Communications, 2025)
